Measurements: paper PMC2924166 (Proteins, 2009)
Values belong to the molecule of their own block, whether it stands above or below them.

Columns and labels:
Type in all cases: binding
[1] = Equilibrium calcium titration of CaM, sites I and II; conditions: pH 7.4, 22°C
In short: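 Recombinant CaM constructs (1–148, 1–80) at 2 μM were used alone or with 10 μM CaMKII CaM-binding-domain peptide (residues 290–309, 1:5). CaCl2 was titrated to 1 nM–0.01 M. Phe fluorescence was read at ex 250/em 280 nm. Free Ca2+ came from 0.1 μM Oregon Green, or XRhod5F with peptide. Runs were done ≥3 times, normalized, and fit by nonlinear least squares to ΔG1, ΔG2.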

[2] = Equilibrium calcium titration of CaM, sites III and IV; conditions: pH 7.4, 22°C
WT CaM1–148 = WT CaM1–148 (Rattus norvegicus, UniProt P0DP29); assay: Fluorescence anisotropy titration of Fl-CaMKIIp with WT CaM1–148
[3] = Calcium affinity of fluorescent indicator dyes; conditions: higher affinity for calcium
[4] = peptide equivalent 0, 2 μM CaM, 50 mM HEPES, 100 mM KCl, 1 mM MgCl2, 0.05 mM EGTA, 5 mM NTA, Oregon Green, repeated at least three times

ΔG1 of calcium binding, sites I and II [1, 4]: -5.92 ± 0.38 kcal/mol
Molecule: CaM1–80: N-domain fragment of calmodulin, residues 1–80
ΔGc, sites I and II ([1]; peptide equivalent 0): -1.73 ± 0.68 kcal/mol
ΔGc, sites I and II ([1]; peptide equivalent 5 (CaMKIIp)): -3.38 ± 1.18 kcal/mol

ΔG1 of calcium binding, sites III and IV [2, 4]: -5.45 ± 0.51 kcal/mol
Molecule: CaM76–148: C-domain fragment of calmodulin, residues 76–148
ΔGc, sites III and IV ([2]; peptide equivalent 0): -4.57 ± 1.15 kcal/mol
ΔGc, sites III and IV ([2]; peptide equivalent 5 (CaMKIIp)): -2.81 ± 0.47 kcal/mol

level of saturation of CaMKIIp by CaM1–148 (WT CaM1–148; 10 μM CaM1–148, 23 nM calcium): less than 10%
level of saturation of CaMKIIp by CaM1–148 (WT CaM1–148; 10 μM CaM1–148, 311 nM calcium): more than 95%
Kd (WT CaM1–148; Kd of (Ca^2+)4-CaM1–148 for Fl-CaMKIIp, 10 mM CaCl2, stoichiometric range, upper limit): ≤ 10 nM
concentration of apo CaM-CaMKIIp in presence of 5 eq. CaMKIIp (WT CaM1–148; apo, 2 μM CaM, 10 μM CaMKIIp): ≤ 10%
Molecule: CC[C@H](C)[C@H](NC(=O)[C@H](C)NC(=O)CNC(=O)[C@H](CCCCN)NC(=O)[C@H](CC(C)C)NC(=O)[C@H](CCCCN)NC(=O)[C@H](CCCNC(=N)N)NC(=O)[C@H](CCCNC(=N)N)NC(=O)[C@H](C)NC(=O)[C@H](CC(N)=O)NC(=O)[C@H](Cc1ccccc1)NC(=O)[C@H](CCCCN)NC(=O)[C@H](CCCCN)NC(=O)[C@@H](N)CC(C)C)C(=O)N[C@@H](CC(C)C)C(=O)N[C@H](C(=O)N[C@H](C(=O)N[C@@H](CCSC)C(=O)N[C@@H](CC(C)C)C(=O)N[C@@H](C)C(=O)O)[C@@H](C)O)[C@@H](C)O [CaMKIIp]

lower Kd for calcium versus Oregon Green [3]: ~ 20 fold
Molecule: XRhod5F
